Experimental data reported in ChEMBL document CHEMBL1122393, “Potent antagonists of the antidiuretic responses to arginine-vasopressin based on modifications of [1-(beta-mercapto-beta,beta-cyclopentamethylenepropionic acid),2-D- phenylalanine,4-valine]arginine-vasopressin at position 4” (J Med Chem, 1983).
Numbered stars: 1 amine (or outer) side, 2 acyl side, 3 side chain; on linkers, the order of the positions; unused ones are H or OH. Bridge positions count the residues as written; N and C are the ends. Square brackets hold non-standard residues; d marks the D form. Peptide text beside a SMILES is read from it. X1 = O=C(CC1(S[*:2])CCCCC1)[*:1]

Legend:
Rattus norvegicus [1] = assay: In vivo antiantidiuretic potency of compound was determined in rats; type: functional, organism-based; conditions: Urine, read-out: pA2 (converted)
Procedure, shortened: (§1)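 Antidiuretic assay in rats under ethanol anaesthesia, with the USP posterior pituitary reference standard as agonist, given intravenously. The standard was injected 20 min after antagonist, or 10 min for analogues without agonism. Two antagonist doses were used, and the effective dose (nmol/kg) was log-interpolated as the dose reducing the 2x-unit response to the 1x-unit response. In vivo pA2 = −log(effective dose/estimated volume of distribution).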

Rattus norvegicus [2] = organism: Rattus norvegicus; assay: In vitro anti-oxytocic potency of compound in rat uterus in presence of 0.5 mM of Mg; type: functional; conditions: read-out: pA2 (converted)
Procedure, shortened: (§2)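 Oxytocic antagonism on isolated rat uteri, with the USP posterior pituitary reference standard as agonist. Potency is expressed as a pA2 value.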

Rattus norvegicus [3] = organism: Rattus norvegicus; assay: Effective dose of compound was determined for anti-vasopressor potency in rat; type: functional
Procedure, shortened: (§3)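 Intravenous vasopressor assay in phenoxybenzamine-treated rats under urethane anaesthesia, with the USP posterior pituitary reference standard as agonist. Each antagonist was given at two doses. The effective dose (nmol/kg) is the dose that cuts the response to 2x units of agonist to the response to 1x unit given before antagonist. It was interpolated on a log scale between the two doses.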

Rattus norvegicus [4] = organism: Rattus norvegicus; assay: Effective dose of compound was determined for antiantidiuretic potency in rats; type: functional, Urine; procedure, shortened: as §1
[5] = Ratio of anti-vasopressor ED to antidiuretic ED was determined; type: functional, Urine
Procedure, shortened: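 Ratio computed as antivasopressor effective dose divided by antiantidiuretic effective dose. Both effective doses come from intravenous rat assays and are defined as the dose (nmol/kg) that reduces the 2x-unit agonist response to the 1x-unit response.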

Rattus norvegicus [6] = organism: Rattus norvegicus; assay: In vitro anti-oxytocic potency of compound in rat uterus in absence of Mg; type: functional; conditions: read-out: pA2 (converted); procedure, shortened: as §2
Rattus norvegicus [7] = assay: The compound tested in vivo for anti-vasopressor potency in rats; type: functional, organism-based; conditions: read-out: pA2 (converted); procedure, shortened: as §3
Rattus norvegicus [8] = assay: (§4) In vivo anti-oxytocic potency of compound was determined in rat uterus; type: functional
Procedure, shortened: (§5)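 Rat uterus in situ, with synthetic oxytocin as agonist. Two antagonist doses were used, and the effective dose (nmol/kg) was interpolated on a log scale as the dose reducing the 2x-unit response to the 1x-unit response.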

[9] = Ratio of anti-oxytocic ED to antidiuretic ED was determined; type: functional, Urine
Procedure, shortened: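 Ratio computed as antioxytocic effective dose divided by antiantidiuretic effective dose. Both effective doses are defined as the dose (nmol/kg) that reduces the 2x-unit agonist response to the 1x-unit response.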

Rattus norvegicus [10] = assay: as §4; type: functional, organism-based; conditions: read-out: pA2 (converted); procedure, shortened: as §5
Rattus norvegicus [11] = organism: Rattus norvegicus; assay: Effective dose of compound was determined for anti-vasopressor potency in rat; Weak agonist; type: functional, organism-based; conditions: filed as partial agonist
Rattus norvegicus [12] = organism: Rattus norvegicus; assay: Effective dose of compound was determined for antiantidiuretic potency in rats; Weak agonist; type: functional, organism-based; conditions: Urine, filed as partial agonist
Procedure, shortened: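 Intravenous antidiuretic assay in rats under ethanol anesthesia. The agonist was the USP posterior pituitary reference standard, injected 20 min after the antagonist to allow recovery from initial antidiuretic responses. Antagonist was given at high and low doses. The effective dose (nmol/kg) reduces the response to 2x units of agonist to that of 1x unit given before antagonist, log-interpolated.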

## NC(=O)CNC(=O)[C@H](CCCN=C(N)N)NC(=O)[C@@H]1CCCN1C(=O)[C@@H]1CSSC2(CCCCC2)CC(=O)N[C@H](Cc2ccccc2)C(=O)N[C@@H](Cc2ccccc2)C(=O)N[C@@H](Cc2ccc(O)cc2)C(=O)N[C@@H](CC(N)=O)C(=O)N1
Rattus norvegicus [1]
  Kb: ~2690 nM
Rattus norvegicus [2]
  Kb: 37.2 nM
Rattus norvegicus [3]
  ED: 22 nM/kg
Rattus norvegicus [4]
  ED: ~178 nM/kg
[5]
  ED ratio: 0.12
Rattus norvegicus [6]
  Kb: 20.9 nM
Rattus norvegicus [7]
  Kb: 263 nM

## NC(=O)CC[C@@H]1NC(=O)[C@H](Cc2ccccc2)NC(=O)[C@@H](Cc2ccccc2)NC(=O)CC2(CCCCC2)SSC[C@@H](C(=O)N2CCC[C@H]2C(=O)N[C@@H](CCCN=C(N)N)C(=O)NCC(N)=O)NC(=O)[C@H](CC(N)=O)NC1=O [listing 1 of 2 here]
Rattus norvegicus [3]
  ED: 0.3 nM/kg
Rattus norvegicus [4]
  ED: 4.3 nM/kg
[5]
  ED ratio: 0.07
Rattus norvegicus [8]
  ED: 4 nM/kg
[9]
  ED ratio: 0.9

## NC(=O)CNC(=O)[C@H](CCCN=C(N)N)NC(=O)[C@@H]1CCCN1C(=O)[C@@H]1CSSC2(CCCCC2)CC(=O)N[C@H](Cc2ccccc2)C(=O)N[C@@H](Cc2ccccc2)C(=O)N[C@@H](Cc2ccccc2)C(=O)N[C@@H](CC(N)=O)C(=O)N1
Rattus norvegicus [1]
  Kb: 851 nM
Rattus norvegicus [2]
  Kb: 21.4 nM
Rattus norvegicus [3]
  ED: 25 nM/kg
Rattus norvegicus [4]
  ED: 65 nM/kg
[5]
  ED ratio: 0.5
Rattus norvegicus [6]
  Kb: 26.9 nM
Rattus norvegicus [7]
  Kb: 355 nM

## CC[C@H](C)[C@@H]1NC(=O)[C@H](Cc2ccccc2)NC(=O)[C@@H](Cc2ccccc2)NC(=O)CC2(CCCCC2)SSC[C@@H](C(=O)N2CCC[C@H]2C(=O)N[C@@H](CCCN=C(N)N)C(=O)NCC(N)=O)NC(=O)[C@H](CC(N)=O)NC1=O ([dF]FINCPRG-NH2; linker N-5 via X1)
Rattus norvegicus [1]
  Kb: 5.75 nM
Rattus norvegicus [2]
  Kb: 6.46 nM
Rattus norvegicus [10]
  Kb: 77.6 nM
Rattus norvegicus [3]
  ED: 0.99 nM/kg
Rattus norvegicus [4]
  ED: 0.46 nM/kg
[5]
  ED ratio: 2.2
Rattus norvegicus [6]
  Kb: 9.12 nM
Rattus norvegicus [7]
  Kb: 13.8 nM
Rattus norvegicus [8]
  ED: 5.8 nM/kg
[9]
  ED ratio: 13

## NC(=O)CNC(=O)[C@H](CCCN=C(N)N)NC(=O)[C@@H]1CCCN1C(=O)[C@@H]1CSSC2(CCCCC2)CC(=O)N[C@H](Cc2ccccc2)C(=O)N[C@@H](Cc2ccccc2)C(=O)N[C@@H](CC2CCCCC2)C(=O)N[C@@H](CC(N)=O)C(=O)N1
Rattus norvegicus [1]
  Kb: 64.6 nM
Rattus norvegicus [2]
  Kb: 25.7 nM
Rattus norvegicus [3]
  ED: 9 nM/kg
Rattus norvegicus [4]
  ED: 4.6 nM/kg
[5]
  ED ratio: 2
Rattus norvegicus [6]
  Kb: 16.6 nM
Rattus norvegicus [7]
  Kb: 200 nM

## CC(C)C[C@@H]1NC(=O)[C@H](Cc2ccccc2)NC(=O)[C@@H](Cc2ccccc2)NC(=O)CC2(CCCCC2)SSC[C@@H](C(=O)N2CCC[C@H]2C(=O)N[C@@H](CCCN=C(N)N)C(=O)NCC(N)=O)NC(=O)[C@H](CC(N)=O)NC1=O
Rattus norvegicus [1]
  Kb: 851 nM
Rattus norvegicus [2]
  Kb: 13.2 nM
Rattus norvegicus [3]
  ED: 1.3 nM/kg
Rattus norvegicus [4]
  ED: 66 nM/kg
[5]
  ED ratio: 0.02
Rattus norvegicus [7]
  Kb: 20 nM

## NC(=O)CNC(=O)[C@H](CCCN=C(N)N)NC(=O)[C@@H]1CCCN1C(=O)[C@@H]1CSSC2(CCCCC2)CC(=O)N[C@H](Cc2ccccc2)C(=O)N[C@@H](Cc2ccccc2)C(=O)NCC(=O)N[C@@H](CC(N)=O)C(=O)N1
Rattus norvegicus [1]
  Kb: 1410 nM
Rattus norvegicus [2]
  Kb: 46.8 nM
Rattus norvegicus [3]
  ED: 11 nM/kg
Rattus norvegicus [4]
  ED: 97 nM/kg
[5]
  ED ratio: 0.11
Rattus norvegicus [6]
  Kb: 17.4 nM
Rattus norvegicus [7]
  Kb: 162 nM

## NC(=O)CC[C@@H]1NC(=O)[C@H](Cc2ccccc2)NC(=O)[C@@H](Cc2ccccc2)NC(=O)CC2(CCCCC2)SSC[C@@H](C(=O)N2CCC[C@H]2C(=O)N[C@@H](CCCN=C(N)N)C(=O)NCC(N)=O)NC(=O)[C@H](CC(N)=O)NC1=O [listing 2 of 2 here]
Rattus norvegicus [1]
  Kb: 61.7 nM
Rattus norvegicus [2]
  Kb: 3.72 nM
Rattus norvegicus [10]
  Kb: 56.2 nM
Rattus norvegicus [6]
  Kb: 2.57 nM
Rattus norvegicus [7]
  Kb: 4.47 nM

## NC(=O)CNC(=O)[C@H](CCCN=C(N)N)NC(=O)[C@@H]1CCCN1C(=O)[C@@H]1CSSC2(CCCCC2)CC(=O)N[C@H](Cc2ccccc2)C(=O)N[C@@H](Cc2ccccc2)C(=O)N2CCC[C@H]2C(=O)N[C@@H](CC(N)=O)C(=O)N1
Rattus norvegicus [2]
  Kb: 3720 nM
Rattus norvegicus [11]
  ED: Partial agonist
Rattus norvegicus [6]
  Kb: 1740 nM
Rattus norvegicus [12]
  ED: Partial agonist

## C[C@@H]1NC(=O)[C@H](Cc2ccccc2)NC(=O)[C@@H](Cc2ccccc2)NC(=O)CC2(CCCCC2)SSC[C@@H](C(=O)N2CCC[C@H]2C(=O)N[C@@H](CCCN=C(N)N)C(=O)NCC(N)=O)NC(=O)[C@H](CC(N)=O)NC1=O
Rattus norvegicus [1]
  Kb: 30.2 nM
Rattus norvegicus [2]
  Kb: 18.6 nM
Rattus norvegicus [3]
  ED: 1.9 nM/kg
Rattus norvegicus [4]
  ED: 2.2 nM/kg
[5]
  ED ratio: 0.9
Rattus norvegicus [6]
  Kb: 20.9 nM
Rattus norvegicus [7]
  Kb: 28.2 nM

## CCCC[C@@H]1NC(=O)[C@H](Cc2ccccc2)NC(=O)[C@@H](Cc2ccccc2)NC(=O)CC2(CCCCC2)SSC[C@@H](C(=O)N2CCC[C@H]2C(=O)N[C@@H](CCCN=C(N)N)C(=O)NCC(N)=O)NC(=O)[C@H](CC(N)=O)NC1=O
Rattus norvegicus [1]
  Kb: 75.9 nM
Rattus norvegicus [2]
  Kb: 16.6 nM
Rattus norvegicus [3]
  ED: 2.1 nM/kg
Rattus norvegicus [4]
  ED: 5.6 nM/kg
[5]
  ED ratio: 0.4
Rattus norvegicus [6]
  Kb: 28.8 nM
Rattus norvegicus [7]
  Kb: 30.2 nM

## C[C@@H](O)[C@@H]1NC(=O)[C@H](Cc2ccccc2)NC(=O)[C@@H](Cc2ccccc2)NC(=O)CC2(CCCCC2)SSC[C@@H](C(=O)N2CCC[C@H]2C(=O)N[C@@H](CCCN=C(N)N)C(=O)NCC(N)=O)NC(=O)[C@H](CC(N)=O)NC1=O
Rattus norvegicus [1]
  Kb: 24 nM
Rattus norvegicus [2]
  Kb: 9.77 nM
Rattus norvegicus [10]
  Kb: 44.7 nM
Rattus norvegicus [3]
  ED: 2.9 nM/kg
Rattus norvegicus [4]
  ED: 1.7 nM/kg
[5]
  ED ratio: 1.7
Rattus norvegicus [6]
  Kb: 9.12 nM
Rattus norvegicus [7]
  Kb: 41.7 nM
Rattus norvegicus [8]
  ED: 3.2 nM/kg
[9]
  ED ratio: 1.9

## CC[C@@H]1NC(=O)[C@H](Cc2ccccc2)NC(=O)[C@@H](Cc2ccccc2)NC(=O)CC2(CCCCC2)SSC[C@@H](C(=O)N2CCC[C@H]2C(=O)N[C@@H](CCCN=C(N)N)C(=O)NCC(N)=O)NC(=O)[C@H](CC(N)=O)NC1=O
Rattus norvegicus [1]
  Kb: 11 nM
Rattus norvegicus [10]
  Kb: 30.2 nM
Rattus norvegicus [3]
  ED: 1.4 nM/kg
Rattus norvegicus [4]
  ED: 0.77 nM/kg
Rattus norvegicus [6]
  Kb: 18.6 nM
Rattus norvegicus [7]
  Kb: 20 nM
Rattus norvegicus [8]
  ED: 2.4 nM/kg

## CC(C)[C@@H]1NC(=O)[C@H](Cc2ccccc2)NC(=O)[C@@H](Cc2ccccc2)NC(=O)CC2(CCCCC2)SSC[C@@H](C(=O)N2CCC[C@H]2C(=O)N[C@@H](CCCN=C(N)N)C(=O)NCC(N)=O)NC(=O)[C@H](CC(N)=O)NC1=O ([dF]FVNCPRG-NH2; linker N-5 via X1)
Rattus norvegicus [3]
  ED: 0.58 nM/kg
Rattus norvegicus [4]
  ED: 0.67 nM/kg
[5]
  ED ratio: 0.9
Rattus norvegicus [8]
  ED: 8.9 nM/kg

## CCC[C@@H]1NC(=O)[C@H](Cc2ccccc2)NC(=O)[C@@H](Cc2ccccc2)NC(=O)CC2(CCCCC2)SSC[C@@H](C(=O)N2CCC[C@H]2C(=O)N[C@@H](CCCN=C(N)N)C(=O)NCC(N)=O)NC(=O)[C@H](CC(N)=O)NC1=O
Rattus norvegicus [1]
  Kb: 102 nM
Rattus norvegicus [2]
  Kb: 19.1 nM
Rattus norvegicus [3]
  ED: 1.4 nM/kg
Rattus norvegicus [4]
  ED: 6.9 nM/kg
[5]
  ED ratio: 0.2
Rattus norvegicus [6]
  Kb: 9.33 nM
Rattus norvegicus [7]
  Kb: 18.6 nM
